Results: ChEMBL document CHEMBL4616723, “Discovery of Antibacterials That Inhibit Bacterial RNA Polymerase Interactions with Sigma Factors” (J Med Chem, 2020)
≈ marks a conversion by molar mass, not a printed value. Calls of active or inactive are those of the source. No cut-off for these calls is given here.

Legend:
Acinetobacter baumannii = assay: Antibacterial activity against Acinetobacter baumannii ATCC 19606 after 20 hrs by CLSI based-broth microdilution method; assay type: functional; conditions: ATCC 19606 = CIP 70.34 = JCM 6841, 20 h
Escherichia coli = assay: Antibacterial activity against Escherichia coli ATCC 25922 after 20 hrs by CLSI based-broth microdilution method; assay type: functional; conditions: ATCC 25922, 20 h
Klebsiella pneumoniae = assay: Antibacterial activity against Klebsiella pneumoniae ATCC 700603 after 20 hrs by CLSI based-broth microdilution method; assay type: functional; conditions: ATCC 700603, 20 h
Streptococcus pneumoniae [1] = assay: Antibacterial activity against Streptococcus pneumoniae ATCC 49619 after 16 to 20 hrs by CLSI based-broth microdilution method; assay type: functional
Enterobacter cloacae = assay: Antibacterial activity against Enterobacter cloacae ATCC 13047 after 20 hrs by CLSI based-broth microdilution method; assay type: functional; conditions: subsp. cloacae ATCC 13047, 20 h
Pseudomonas aeruginosa = assay: Antibacterial activity against Pseudomonas aeruginosa ATCC 27853 after 20 hrs by CLSI based-broth microdilution method; assay type: functional; conditions: ATCC 27853, 20 h
[2] = Inhibition of N-terminal SmBiT-fused Bacillus subtilis RNAP subunit beta' CH region expressed in Escherichia coli BL21(DE3)pLysS interaction with C- terminal LgBiT-fused Bacillus subtilis RNA polymerase sigma factor SigA expressed in Escherichia coli BL21(DE3)pLysS preincubated for 10 mins followed by RNA polymerase sigma factor SigA addition and measured after 10 mins by nano-glo luciferase assay
Procedure, shortened: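 Split-luciferase complementation in PBS: N-SmBiT-CH (2.5 μM stock) mixed with compound at desired concentrations, 10 min at 37 °C. C-LgBiT-σA (2.5 μM stock) then added, another 10 min at 37 °C. Equal volume of Nano-Glo substrate added and luminescence read. No-drug control included. Run in triplicate with technical repeats.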

Streptococcus pneumoniae [3] = assay: Antibacterial activity against Streptococcus pneumoniae ATCC 49619 after 20 hrs by CLSI based-broth microdilution method; assay type: functional; conditions: ATCC 49619, 20 h
Enterococcus faecalis = assay: Antibacterial activity against Enterococcus faecalis ATCC 19433 after 20 hrs by CLSI based-broth microdilution method; assay type: functional; conditions: ATCC 19433, 20 h
Staphylococcus aureus [4] = assay: Antibacterial activity against Staphylococcus aureus ATCC 29213 after 20 hrs by CLSI based-broth microdilution method; assay type: functional; conditions: ATCC 29213, 20 h
Streptococcus pneumoniae [5] = assay: Antibacterial activity against Streptococcus pneumoniae ATCC 49619 assessed as reduction in pneumolysin release at 0.25 to 0.5 times MIC incubated for 16 to 20 hrs by Western blot analysis; assay type: functional, organism-based
Procedure, shortened: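 Overnight static culture in brain–heart infusion broth, with or without serially diluted compound; rifampicin and ceftriaxone controls at twofold dilutions from 2 to 0.002 μg/mL; untreated control. […] Western blot probed with rabbit polyclonal anti-pneumolysin (1:1000) and HRP anti-rabbit secondary, ECL chemiluminescence; band intensity normalized to untreated control.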

Streptococcus agalactiae = assay: Antibacterial activity against Streptococcus agalactiae ATCC 12386 after 20 hrs by CLSI based-broth microdilution method; assay type: functional; conditions: ATCC 12386, 20 h
Staphylococcus aureus [6] = assay: Antibacterial activity against Staphylococcus aureus ATCC 25923 after 20 hrs by CLSI based-broth microdilution method; assay type: functional; conditions: ATCC 25923, 20 h
[7] = tested on: Staphylococcus saprophyticus; assay: Antibacterial activity against Staphylococcus saprophyticus ATCC 15305 after 20 hrs by CLSI based-broth microdilution method; assay type: functional; conditions: subsp. saprophyticus ATCC 15305, 20 h
[8] = tested on: Staphylococcus epidermidis; assay: Antibacterial activity against Staphylococcus epidermidis ATCC 12228 after 20 hrs by CLSI based-broth microdilution method; assay type: functional; conditions: ATCC 12228, 20 h
Streptococcus pyogenes = assay: Antibacterial activity against Streptococcus pyogenes ATCC 19615 after 20 hrs by CLSI based-broth microdilution method; assay type: functional; conditions: ATCC 19615, 20 h
[9] = Therapeutic index, ratio of CC50 for human A549 cells to MIC for Streptococcus pneumoniae ATCC 49619; assay type: toxicity; conditions: read-out: TI
HepG2 = assay: Cytotoxicity against human HepG2 cells after 48 to 72 hrs by MTT assay; assay type: cell-based
A549 = assay: Cytotoxicity against human A549 cells after 48 to 72 hrs by MTT assay; assay type: cell-based
[10] = Therapeutic index, ratio of CC50 for human HepG2 cells to MIC for Streptococcus pneumoniae ATCC 49619; assay type: toxicity; conditions: read-out: TI
[11] = Apparent permeability across apical to basolateral membrane in human Caco2 cells at 10 ug/ml by LC-MS/MS analysis; assay type: ADME, cell-based; conditions: Caco-2
Procedure, shortened: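 Caco-2 monolayers grown 21–28 days on Transwell polycarbonate membranes, TEER ≥165 Ω cm2; preincubated 20 min at 37 °C in transport buffer; apical-to-basolateral transport only, pH 7.4 on both sides; receiver sampled over time under sink conditions; concentrations measured by LC–MS/MS.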

[12] = Haemolytic activity in human erythrocytes at 0.1 to 10 ug/ml relative to control; assay type: ADME, cell-based, Erythrocyte; conditions: read-out: Activity
Procedure, shortened: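 Human erythrocytes washed in 150 mM NaCl, resuspended in PBS pH 7.4 (2% blood); compound at final 0.1, 1 and 10 μg/mL (0.5% DMSO) for 45 min at 37 °C, n = 6; spun at 500g, 4 °C; supernatant absorbance read at 540 nm; 1% Triton X-100 as positive and PBS as negative control; % lysis calculated.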

[13] = Inhibition of Escherichia coli RNAP/sigma-70 protein-protein interaction assessed as reduction in RNA synthesis preincubated for 10 mins followed by sigma-70/DNA template/AGU/ApU/alpha [32P]GTP addition and measured after 10 mins by phosphorimaging analysis
Staphylococcus aureus [14] = assay: Effect on total RNA level in Staphylococcus aureus ATCC 29213 at 1/4 to 1/8 times MIC by fluorimetric method; assay type: functional

MIC (Streptococcus pneumoniae [1])	SMILES	MIC (Acinetobacter baumannii)	MIC (Escherichia coli)	MIC (Klebsiella pneumoniae)	MIC (Enterobacter cloacae)	MIC (Pseudomonas aeruginosa)	MIC (Enterococcus faecalis)	MIC (Staphylococcus aureus [4])	MIC (Streptococcus agalactiae)	MIC (Staphylococcus aureus [6])	MIC [7]	MIC [8]	MIC (Streptococcus pyogenes)	other results
128 µg/mL (≈ 325 µM)	Nc1ccc(Sc2ccc(C(=O)c3ccccc3C(=O)O)cc2[N+](=O)[O-])cc1	> 256 µg/mL	> 256 µg/mL	> 256 µg/mL	> 256 µg/mL	> 256 µg/mL								
64 µg/mL (≈ 149 µM)	Nc1cc(Cl)ccc1Sc1ccc(C(=O)c2ccccc2C(=O)O)cc1[N+](=O)[O-]	> 256 µg/mL	> 256 µg/mL	> 256 µg/mL	> 256 µg/mL	> 256 µg/mL								
	Nc1ccccc1Sc1ccc(C(=O)Nc2ccc(C(=O)O)cc2)cc1[N+](=O)[O-]	> 256 µg/mL	> 256 µg/mL	> 256 µg/mL	> 256 µg/mL	> 256 µg/mL								IC50 [2]: 97 µM; MIC (Streptococcus pneumoniae [3]): 256 µg/mL (≈ 625 µM)
	CO[C@H]1/C=C/O[C@@]2(C)Oc3c(C)c(O)c4c(O)c(c(/C=N/N5CCN(C)CC5)c(O)c4c3C2=O)NC(=O)/C(C)=C\C=C\[C@H](C)[C@H](O)[C@@H](C)[C@@H](O)[C@@H](C)[C@H](OC(C)=O)[C@@H]1C [RIFAMPIN]						4 µg/mL (≈ 4.86 µM)	0.03 µg/mL (≈ 0.0365 µM)	0.03 µg/mL (≈ 0.0365 µM)	0.01 µg/mL (≈ 0.0122 µM)	0.03 µg/mL (≈ 0.0365 µM)	0.03 µg/mL (≈ 0.0365 µM)	0.03 µg/mL (≈ 0.0365 µM)	Activity (Streptococcus pneumoniae [5]): Active; MIC (Streptococcus pneumoniae [3]): 0.0625 µg/mL (≈ 0.0759 µM)
	Nc1ccccc1Sc1ccc(C(=O)c2ccccc2C(=O)O)cc1[N+](=O)[O-]	> 256 µg/mL	> 256 µg/mL	> 256 µg/mL	> 256 µg/mL	> 256 µg/mL	256 µg/mL (≈ 649 µM)	> 256 µg/mL	> 256 µg/mL	> 256 µg/mL	256 µg/mL (≈ 649 µM)	> 256 µg/mL	256 µg/mL (≈ 649 µM)	
	CO/N=C(\C(=O)N[C@@H]1C(=O)N2C(C(=O)O)=C(CSc3nc(=O)c(O)nn3C)CS[C@H]12)c1csc(N)n1													Activity (Streptococcus pneumoniae [5]): inactive
	O=C(O)c1ccccc1NCc1ccc(Sc2ccc(Cl)c(Cl)c2)c([N+](=O)[O-])c1	> 256 µg/mL	> 256 µg/mL	> 256 µg/mL	> 256 µg/mL	> 256 µg/mL	8 µg/mL (≈ 17.8 µM)	4 µg/mL (≈ 8.9 µM)	4 µg/mL (≈ 8.9 µM)	8 µg/mL (≈ 17.8 µM)	4 µg/mL (≈ 8.9 µM)	4 µg/mL (≈ 8.9 µM)	4 µg/mL (≈ 8.9 µM)	IC50 [2]: 11.6 µM; selectivity ratio [9]: 57; CC50 (HepG2): 170 µM; CC50 (A549): 252 µM; selectivity ratio [10]: 38; Papp A→B at 10 ug/ml [11]: 36.2 ×10⁻⁶ cm/s; hemolysis [12]: < 10%

SMILES	MIC (Streptococcus pneumoniae [1])	MIC (Acinetobacter baumannii)	MIC (Escherichia coli)	MIC (Klebsiella pneumoniae)	MIC (Enterobacter cloacae)	MIC (Pseudomonas aeruginosa)	MIC (Enterococcus faecalis)	MIC (Staphylococcus aureus [4])	MIC (Streptococcus agalactiae)	MIC (Staphylococcus aureus [6])	MIC [7]	MIC [8]	MIC (Streptococcus pyogenes)	other results
O=C(O)c1ccccc1C(=O)c1ccc(Sc2ccc(Cl)c(Cl)c2)c([N+](=O)[O-])c1	8 µg/mL (≈ 17.8 µM)	> 256 µg/mL	> 256 µg/mL	> 256 µg/mL	> 256 µg/mL	> 256 µg/mL	32 µg/mL (≈ 71.4 µM)	16 µg/mL (≈ 35.7 µM)	16 µg/mL (≈ 35.7 µM)	16 µg/mL (≈ 35.7 µM)	32 µg/mL (≈ 71.4 µM)	16 µg/mL (≈ 35.7 µM)	16 µg/mL (≈ 35.7 µM)	selectivity ratio [9]: 9; IC50 [13]: 20.4 µM; CC50 (HepG2): 63.8 µM; CC50 (A549): 76.7 µM; selectivity ratio [10]: 7; Papp A→B at 10 ug/ml [11]: 35 ×10⁻⁶ cm/s; MIC (Staphylococcus aureus [14]): > 256 µg/mL; hemolysis [12]: < 10%
